Results on five compounds are retold here after ChEMBL document CHEMBL1275585, “Combined antibacterial and anti-inflammatory activity of a cationic disubstituted dexamethasone-spermine conjugate” (Antimicrob Agents Chemother, 2010).

The subject of series [1] is Staphylococcus aureus. As to the kind of experiment: Antibacterial activity against macrolide-lincosamide-streptogramin B-negative, beta-lactamase-positive, methicillin-susceptible Staphylococcus aureus ATCC 29213. It is filed as functional.
Series [2] deals with Staphylococcus aureus. As to the kind of experiment: Antibacterial activity against macrolide-lincosamide-streptogramin B-positive, beta-lactamase-positive, methicillin-resistant Staphylococcus aureus ATCC 43300. It is filed as functional. The procedure, abridged:
(§1)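 MIC by broth dilution in Mueller-Hinton broth, inoculum 8 × 10^5 CFU/ml. Strains were typed for beta-lactamase with cefinase, for methicillin susceptibility by Etest, and for macrolide-lincosamide-streptogramin B by disc diffusion on MHA at 0.5 McFarland.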

Series [3] relates to Staphylococcus aureus. As to the kind of experiment: Antibacterial activity against macrolide-lincosamide-streptogramin B-negative, beta-lactamase-positive, methicillin-susceptible Staphylococcus aureus isolate 3. It is filed as functional.
Series [4] concerns Staphylococcus aureus. As to the kind of experiment: Antibacterial activity against macrolide-lincosamide-streptogramin B-negative, beta-lactamase-positive, methicillin-susceptible Staphylococcus aureus isolate 4. It counts as functional.
For series [5], the system named is Staphylococcus aureus. As to the kind of experiment: Antibacterial activity against macrolide-lincosamide-streptogramin B-negative, beta-lactamase-positive, methicillin-susceptible Staphylococcus aureus isolate 5. It counts as functional.
Series [6] has as its system Staphylococcus aureus. As to the kind of experiment: Antibacterial activity against macrolide-lincosamide-streptogramin B-positive, beta-lactamase-positive, methicillin-resistant Staphylococcus aureus isolate 6. It counts as functional. The method, boiled down: as §1
The test system of series [7] is Staphylococcus aureus. As to the kind of experiment: Antibacterial activity against macrolide-lincosamide-streptogramin B-negative, beta-lactamase-positive, methicillin-susceptible Staphylococcus aureus ATCC 29213 in presence of clavulanic acid. It counts as functional. The procedure, abridged:
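Amoxicillin/clavulanic acid MIC against S. aureus measured alone and together with sublethal D2S concentrations.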

A short description of series [8]: Cytotoxicity against human neutrophil assessed as effect on cell viability up to 20 uM after 12 hrs by microscopy. It counts as cell-based. The procedure, abridged:
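Freshly isolated human blood neutrophils incubated with D2S up to 20 µM for 12 h. Viability scored by manual trypan blue exclusion.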

A further series has as its system Pseudomonas aeruginosa. As to the kind of experiment: Bactericidal activity against kanamycin-resistant Pseudomonas aeruginosa PAO1 up to 50 uM after 1 hr by time-kill assay.

Molecules are shown by their SMILES. ≈ marks a conversion by molar mass, not a printed value. Calls of active or inactive are those of the source.

In general, MIC refers to the smallest concentration in the dilution series that meets the test's criterion for growth inhibition. In the case of `NCC[C@H](O)C(=O)N[C@@H]1C[C@H](N)[C@@H](O[C@H]2O[C@H](CN)[C@@H](O)[C@H](O)[C@H]2O)[C@H](O)[C@H]1O[C@H]1O[C@H](CO)[C@@H](O)[C@H](N)[C@H]1O` [AMIKACIN], the MIC against Staphylococcus aureus [1] turned out to be 1.6 µg/mL (≈ 2.73 µM); in the series with Staphylococcus aureus [2], 25 µg/mL (≈ 42.7 µM); in the series on Staphylococcus aureus [3] it was 1.6 µg/mL (≈ 2.73 µM); against Staphylococcus aureus [4], 3.2 µg/mL (≈ 5.46 µM); in the series with Staphylococcus aureus [5], 1.6 µg/mL (≈ 2.73 µM); against Staphylococcus aureus [6], 25 µg/mL (≈ 42.7 µM).

In the case of `CC1(C)S[C@@H]2[C@H](NC(=O)[C@H](N)c3ccc(O)cc3)C(=O)N2[C@H]1C(=O)O` [AMOXICILLIN], the MIC against Staphylococcus aureus [2] is 12.5 µg/mL (≈ 34.2 µM); with Staphylococcus aureus [3], 0.2 µg/mL (≈ 0.547 µM); in the series on Staphylococcus aureus [4], 1.6 µg/mL (≈ 4.38 µM); against Staphylococcus aureus [5], 3.2 µg/mL (≈ 8.76 µM); against Staphylococcus aureus [6], 12.5 µg/mL (≈ 34.2 µM); in the series on Staphylococcus aureus [7], 0.4 µg/mL.

In the case of `C[C@@H]1C[C@H]2[C@@H]3CCC4=CC(=O)C=C[C@]4(C)[C@@]3(F)[C@@H](O)C[C@]2(C)[C@@]1(O)C(=O)CO` [DEXAMETHASONE], the Activity result in series [8] is given as “Non-toxic”. In addition, in the series on Pseudomonas aeruginosa, the outcome was inactive.

On to `CC[C@H]1OC(=O)[C@H](C)[C@@H](O[C@H]2C[C@@](C)(OC)[C@@H](O)[C@H](C)O2)[C@H](C)[C@@H](O[C@@H]2O[C@H](C)C[C@H](N(C)C)[C@H]2O)[C@](C)(O)C[C@@H](C)C(=O)[C@H](C)[C@@H](O)[C@]1(C)O` [ERYTHROMYCIN], for which the minimum inhibitory concentration (MIC) was 0.4 µg/mL (≈ 0.545 µM) in the series with Staphylococcus aureus [1]; 400 µg/mL (≈ 545 µM) in the series with Staphylococcus aureus [2]; 0.2 µg/mL (≈ 0.273 µM) against Staphylococcus aureus [3]; 0.4 µg/mL (≈ 0.545 µM) in the series on Staphylococcus aureus [4]; 0.2 µg/mL (≈ 0.273 µM) against Staphylococcus aureus [5]; 400 µg/mL (≈ 545 µM) in the series on Staphylococcus aureus [6].

`CN(C)[C@@H]1C(O)=C(C(N)=O)C(=O)[C@@]2(O)C(O)=C3C(=O)c4c(O)cccc4[C@@](C)(O)[C@H]3C[C@@H]12` [TETRACYCLINE]: the MIC against Staphylococcus aureus [1] was determined as 1.25 µg/mL (≈ 2.81 µM); in the series with Staphylococcus aureus [2] it was 0.625 µg/mL (≈ 1.41 µM); against Staphylococcus aureus [3] it was 1.25 µg/mL (≈ 2.81 µM); in the series with Staphylococcus aureus [4], 1.25 µg/mL (≈ 2.81 µM); against Staphylococcus aureus [5], 40 µg/mL (≈ 90 µM); in the series with Staphylococcus aureus [6], 20 µg/mL (≈ 45 µM).
